Screens: PubChem, several laboratories
ABCB1 block: ABCB1 efflux pump inhibitors, primary screen, cell-based, multiplex, flow cytometry, ABCG2 counter-screen; ATP-dependent translocase ABCB1 (Homo sapiens), P08183; inhibition, % at 6.6 µM; CCRF-Adr cells, JC-1 efflux; hit rate 0.067% among 190,000; in the data active means inhibition above about 40%;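 further: higher value means more JC-1 retained so stronger ABCB1 efflux block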
Lmaj promast: Leishmania major promastigote growth inhibition, primary screen; Leishmania major promastigotes, resazurin fluorescence viability; inhibition, % at 10 µM; hit rate 9% among 200,000;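 further: promastigotes grown with compound for 44 hours at 28 °C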
ABCG2 inh: ABCG2 efflux pump inhibitors, primary screen, multiplex with ABCB1, IgMXP3 cells, flow cytometry. JC-1 efflux. inhibition, % at 6.6 µM. hit rate 0.1% among 190,000;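 active means inhibition above 80%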
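Test system: IgMXP3 cells (ABCG2) mixed with DDAO far-red-labelled CCRF-Adr cells (ABCB1). Reagent: JC-1 transporter substrate. Compound dosing: single test compound dose, 6.6 µM final. Times: 10 min compound exposure, 25 °C. Detection: flow cytometry of retained JC-1 fluorescence. Read-out basis: efflux inhibition in percent versus controls. Controls: nicardipine and DMSO wells.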
GSH fluor: compound fluorescence on glutathione beads, profiling panel, artefact control, biophysical, 488/530 nm, flow cytometry; GSH beads flow cytometry, compound fluorescence 488/530 nm; active compounds read high; fluorescence (KMESF) at 10 µM; hit rate 0.25% among 190,000; in the data active means fluorescence above about 89;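 further: glutathione beads carrying GST-tagged Bcl family fusion proteins plus one bare bead set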
Avidin bead fluor: green autofluorescence of compounds with avidin beads – biophysical, 488/530 nm, flow cytometry, artefact control, profiling panel; compound fluorescence 488/530 nm; active compounds read high; fluorescence (KMESF) at 10 µM; hit rate 0.38% among 220,000; AID 1775, 2009; in the data active means fluorescence above about 47
PKD1 inh: inhibitors of human PKD1 kinase, biochemical, fluorescence polarization. Serine/threonine-protein kinase D1 (Homo sapiens), Q15139. PKD1 kinase fluorescence polarization assay. inhibition, % (concentration not given with the values). hit rate 0.056% among 200,000. AID 797, 2007
Numbers stand for hits; . = inactive; / = not tested or not shown. Shown is part of a subset that was picked to be rich in hits. Unless noted, no stated cut-off is given here; in the data, active means inhibition above about 50%; inactive means the rest.

SMILES | ABCB1 block | Lmaj promast | ABCG2 inh | GSH fluor | Avidin bead fluor | PKD1 inh
O=C(COc1ccc(Br)cc1CNCCc1ccccc1)NCc1ccccc1 | . | 88.1 | . | . | . | .
Cn1nc(C(F)(F)F)c(-c2ccccc2)c1NC(=O)CCC(=O)O | / | / | / | / | . | /
CN1CCN(CCCNC(=O)c2cc3c(-c4ccc(Cl)cc4)nn(C)c3s2)CC1 | . | 100 | . | . | . | .
COc1cccc(CNc2ccccc2O)c1OCc1ccccc1F | . | 61.8 | . | . | . | .
CCOC(=O)C1=C(N)Oc2cc(O)ccc2C1c1cccc([N+](=O)[O-])c1 (configuration not stated) | . | . | . | . | . | .
O=C(O)c1cccc(N2CCCC2=O)c1 | . | . | . | . | . | .
CCn1ncc(CN2CCCC(C(=O)c3cccc(OC(C)C)c3)C2)c1C (configuration not stated) | . | 80 | . | . | . | .
Cc1nc(SCc2ccccc2)c(C(F)(F)F)c(=O)[nH]1 | . | . | . | . | . | .
CCc1ccc(C2=NN(c3ccc(S(N)(=O)=O)cc3)C(c3ccc(F)cc3)C2)cc1 (configuration not stated) | . | 78 | . | . | . | .
O=C(O)c1ccc(Cl)c(S(=O)(=O)Nc2cccc(C(=O)Nc3cccc(C(F)(F)F)c3)c2)c1 | . | . | . | . | . | .
O=C(CSc1nc2ccccc2c(=O)n1-c1ccccc1)c1c[nH]c2ccccc12 | . | 51 | . | . | . | .
CCOC(=O)c1c(C)nc2sc(C(N)=O)c(N)c2c1-c1ccc(OC)cc1 | . | 94 | . | . | . | .
Cn1c(NC(=O)COc2ccccc2)cc(=O)n(C)c1=O | . | . | . | . | . | .
Cn1c(=O)c2c(nc(NCCCO)n2CCc2ccccc2)n(C)c1=O | . | . | . | . | 50 | .
Cn1c(=O)oc2cc(S(=O)(=O)NCCC(=O)N3CCc4ccccc43)ccc21 | . | . | . | . | . | .
CN1C(=S)N(c2cccnc2)C(=O)/C1=C\c1ccc(C(C)(C)C)cc1 | . | 96.3 | . | . | . | .
C=CCn1c(=O)c2ccccc2n2c(SCC(=O)/C(C#N)=C(\C)N)nnc12 | . | . | . | . | . | .
O=C(NC1CCCCC1)C(c1ccc(F)cc1)N(Cc1ccccc1)C(=O)CN1C(=O)c2ccccc2S1(=O)=O (configuration not stated) | . | 58 | . | . | . | .
O=C(Oc1ccccc1)c1cc2ccccc2o1 | . | . | . | . | . | .
O=S1(=O)C=C(SCc2ccc(Cl)c(Cl)c2)Nc2ccccc21 | . | . | . | . | . | .
COc1ccccc1N(C)S(=O)(=O)c1ccc(C(=O)OCC(=O)N(C)c2ccccc2)cc1 | . | 96.5 | . | . | . | .
Cc1ccc(S(=O)(=O)NCCC(=O)Nc2cccc(Cl)c2)cc1 | . | 52 | . | . | . | .
Oc1ccccc1CNc1ccc2c(c1)OCCO2 | . | . | . | . | . | .
CCCOC(=O)c1ccc(-c2c(C)noc2-c2ccc(OC)cc2O)o1 | . | 56.2 | . | . | . | .
COC(=O)c1cc(C(=O)N2CCOCC2)cc([N+](=O)[O-])c1 | . | . | . | . | . | .
SMILES | ABCB1 block | Lmaj promast | ABCG2 inh | GSH fluor | Avidin bead fluor | PKD1 inh
O=C(NCc1ccco1)c1cc([N+](=O)[O-])cc([N+](=O)[O-])c1 | . | 58 | . | . | . | .
CCN(CC)CCCNC(=O)c1cc(-c2ccc(Cl)c(Cl)c2)on1 | . | 99 | . | . | . | .
Cc1cc(N/N=C/c2cccc(F)c2)nc(NCc2ccccc2)n1 | / | / | / | / | . | /
COC(=O)c1cn(-c2ccccc2)nc1-c1ccc(OC)cc1 | . | . | . | . | . | .
CCCSc1nc(=O)n2cccc(C)c2n1 | . | . | . | . | . | .
O=C(C1CCN(CCCc2ccccc2)CC1)N(CCc1ccccc1)Cc1ccccc1 | / | 91 | . | . | . | .
CCCCOC(=O)C1=C(C)Nc2nnnn2C1c1ccc(OC)c(OC)c1OC (configuration not stated) | . | 94 | . | . | . | .
